Experimental findings from ChEMBL document CHEMBL1667819, “Aminopyridinecarboxamide-based inhaled IKK-2 inhibitors for asthma and COPD: Structure-activity relationship” (Bioorg Med Chem, 2011) are described below.

What is called IC50 is the concentration that gives 50% inhibition. As a reminder, the half-life is the time in which the quantity being followed falls by half. Low readings indicate rapid decline, high ones slow decline.

Series [1] addresses Voltage-gated inwardly rectifying potassium channel KCNH2 (Homo sapiens, UniProt Q12809). In words: Displacement of dofetilide from human ERG transfected in HEK293 cells by fluorescence polarization assay. In short, it runs like this: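 Competition binding used membranes from HEK-293 cells transfected with hERG. Test compound competed with Cy3B-tagged N-desmethyl dofetilide for channel binding, with fluorescence polarization read-out. Values are given as % of effect.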
In general terms: Fluorescence polarisation rises when a labelled molecule tumbles more slowly, as on binding a larger partner.

Series [2] has as its target T1, Inhibitor of nuclear factor kappa-B kinase subunit beta (Homo sapiens, UniProt O14920).
T1 sequence (O14920 whole entry): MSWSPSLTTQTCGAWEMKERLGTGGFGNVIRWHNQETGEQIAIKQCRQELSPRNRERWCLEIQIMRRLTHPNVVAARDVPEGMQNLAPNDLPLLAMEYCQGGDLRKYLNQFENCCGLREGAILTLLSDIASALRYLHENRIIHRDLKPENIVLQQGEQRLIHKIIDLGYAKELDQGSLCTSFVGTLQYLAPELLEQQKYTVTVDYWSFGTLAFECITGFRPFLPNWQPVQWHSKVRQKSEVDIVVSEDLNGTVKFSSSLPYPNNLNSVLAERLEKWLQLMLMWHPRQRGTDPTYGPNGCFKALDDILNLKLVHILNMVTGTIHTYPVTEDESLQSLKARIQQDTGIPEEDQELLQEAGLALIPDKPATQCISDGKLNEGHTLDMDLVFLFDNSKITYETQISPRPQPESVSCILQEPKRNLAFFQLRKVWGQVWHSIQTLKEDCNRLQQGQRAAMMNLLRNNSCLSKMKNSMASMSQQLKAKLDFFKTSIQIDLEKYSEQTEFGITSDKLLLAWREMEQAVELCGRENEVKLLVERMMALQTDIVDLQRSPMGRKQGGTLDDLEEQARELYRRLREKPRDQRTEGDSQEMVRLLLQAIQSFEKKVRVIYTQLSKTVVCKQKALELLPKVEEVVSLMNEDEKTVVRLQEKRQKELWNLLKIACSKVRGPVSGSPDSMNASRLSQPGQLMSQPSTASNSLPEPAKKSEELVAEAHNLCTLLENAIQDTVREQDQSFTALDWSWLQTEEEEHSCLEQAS
The series is described as follows: Inhibition of human recombinant IKK2.

A further series has as its system PBMC. The series is described as follows: Inhibition of LPS-stimulated TNFalpha release in human PBMC. It counts as functional, cell-based. Put shortly: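 PBMC were Ficoll-isolated from heparinized blood of healthy donors and plated at 2.5 × 10⁵ cells/well in RPMI 1640 with 5% FBS and penicillin–streptomycin. Cells were preincubated with compound for 1 h, then stimulated with LPS (20 ng/ml) for 16 h. Supernatant TNFα was measured by ELISA, and IC50 is the mean of ≥3 experiments.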

A short description of series [3]: Half life in human liver microsomes. (In general: Microsomes from liver hold many membrane-bound enzymes, among them those of drug oxidation.)
Series [4] addresses T2, Inhibitor of nuclear factor kappa-B kinase subunit beta (Homo sapiens) (UniProt O14920).
T2 sequence (whole entry): T1 sequence (O14920 whole entry)
The series is described as follows: Binding affinity to human recombinant IKK2 assessed as half life.

The target in series [5] is T2, Inhibitor of nuclear factor kappa-B kinase subunit beta (Homo sapiens). The series is described as follows: Binding affinity to human IKK2 in PBMC assessed as half life by cell-based assay. In short, it runs like this:
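Cryopreserved PBMC were thawed and plated, then exposed to compound for 1 h. Compound was removed by four spin-and-aspirate washes, and an unwashed plate served as control. Loss of inhibition after washout gave the cellular half-life.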

Chain of Voltage-gated inwardly rectifying potassium channel KCNH2 (Q12809 whole entry): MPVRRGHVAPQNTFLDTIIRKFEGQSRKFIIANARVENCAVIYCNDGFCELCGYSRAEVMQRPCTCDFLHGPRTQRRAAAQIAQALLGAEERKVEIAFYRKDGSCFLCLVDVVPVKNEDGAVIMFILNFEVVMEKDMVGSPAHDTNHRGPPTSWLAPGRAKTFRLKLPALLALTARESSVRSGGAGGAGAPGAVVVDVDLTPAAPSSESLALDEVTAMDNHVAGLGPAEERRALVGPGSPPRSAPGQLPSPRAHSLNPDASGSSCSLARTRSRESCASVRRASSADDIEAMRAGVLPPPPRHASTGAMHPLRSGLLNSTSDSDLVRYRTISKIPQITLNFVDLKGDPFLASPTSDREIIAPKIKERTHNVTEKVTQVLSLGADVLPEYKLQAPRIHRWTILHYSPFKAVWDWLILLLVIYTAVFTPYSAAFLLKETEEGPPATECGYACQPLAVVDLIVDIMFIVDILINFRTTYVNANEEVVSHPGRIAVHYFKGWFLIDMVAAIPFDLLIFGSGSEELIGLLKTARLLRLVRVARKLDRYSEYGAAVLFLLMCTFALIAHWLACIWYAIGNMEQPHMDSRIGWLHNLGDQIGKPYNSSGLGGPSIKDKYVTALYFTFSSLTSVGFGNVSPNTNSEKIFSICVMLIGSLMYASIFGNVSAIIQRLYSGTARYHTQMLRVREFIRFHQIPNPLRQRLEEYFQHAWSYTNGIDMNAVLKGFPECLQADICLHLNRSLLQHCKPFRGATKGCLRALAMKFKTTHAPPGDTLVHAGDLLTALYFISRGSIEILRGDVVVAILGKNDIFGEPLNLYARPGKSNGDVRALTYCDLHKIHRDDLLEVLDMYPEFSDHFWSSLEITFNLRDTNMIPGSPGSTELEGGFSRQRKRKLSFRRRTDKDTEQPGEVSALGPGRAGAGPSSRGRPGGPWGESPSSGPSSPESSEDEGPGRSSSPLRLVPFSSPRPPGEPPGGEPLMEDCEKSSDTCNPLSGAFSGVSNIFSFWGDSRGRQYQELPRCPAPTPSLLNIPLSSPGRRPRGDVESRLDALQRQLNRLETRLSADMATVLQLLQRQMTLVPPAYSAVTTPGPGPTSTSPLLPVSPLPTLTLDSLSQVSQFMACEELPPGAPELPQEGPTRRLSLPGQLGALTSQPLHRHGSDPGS

Turning to `CCOC(=O)CCn1cc(CN2CCN(c3cc(C(=O)Nc4ccc5c(c4)-c4c(c(C(N)=O)nn4-c4ccc(F)cc4)CC5)c(Cl)cn3)CC2)cn1`, in series [1], the “inhibition (INH)” value worked out at 90%. Further, the IC50 in series [2] stood at 4.7 nM; with PBMC, 14 nM. In addition, the half-life in series [3] (liver microsomes) amounted to 0.05 h. In addition, the T1/2 was 6 h in series [4] and more than 4 h in series [5].
For the compound `CNC(=O)Cn1cc(CN2CCN(c3cc(C(=O)Nc4ccc5c(c4)-c4c(c(C(N)=O)nn4-c4ccc(F)cc4)CC5)c(Cl)cn3)CC2)cn1`, in series [1], the “inhibition (INH)” value is on record as 57%. The half-maximal inhibitory concentration (IC50) came out at 1.4 nM in series [2] and 15 nM with PBMC. This compound displayed a half-life in series [3] (liver microsomes) of 0.217 h. Moreover, the figures for the T1/2 in series [4] and in series [5] were 6 h and more than 4 h, respectively.
For `NC(=O)Cn1cc(CN2CCN(c3cc(C(=O)Nc4ccc5c(c4)-c4c(c(C(N)=O)nn4-c4ccc(F)cc4)CC5)c(Cl)cn3)CC2)cn1`, the “inhibition (INH)” value in series [1] is on record as 38%. The IC50 in series [2] was determined as 0.9 nM; in the series on PBMC, 7 nM. The half-life in series [3] (liver microsomes) is 0.967 h. Also, the T1/2 in series [4] is 5 h; in series [5] it was less than 4 h.
For the compound `NC(=O)c1nn(-c2ccc(F)cc2)c2c1CCc1ccc(NC(=O)c3cc(N4CCN(Cc5cnn(CC(=O)NCCO)c5)CC4)ncc3Cl)cc1-2`, the “inhibition (INH)” value in series [1] was 12%. Besides, the half-maximal inhibitory concentration (IC50) in series [2] was 1 nM; in the series with PBMC it was 9 nM. Moreover, in series [3] (microsomes), the half-life came to 2 h. The figures for the T1/2 in series [4] and in series [5] were 5 h and less than 4 h, respectively.
On to `CN(C)CCCn1cc(CN2CCN(c3cc(C(=O)Nc4ccc5c(c4)-c4c(c(C(N)=O)nn4-c4ccc(F)cc4)CC5)c(Cl)cn3)CC2)cn1`, for which the “inhibition (INH)” value in series [1] was 42%. Further, the figures for the IC50 (in series [2]; in the series on PBMC) were 3.7 nM and 12 nM, respectively. This compound registered a half-life in series [3] (liver microsomes) of 0.183 h. For the same compound, the T1/2 is 4 h in series [4] and more than 4 h in series [5].
In the case of `N#CCCn1cc(CN2CCN(c3cc(C(=O)Nc4ccc5c(c4)-c4c(c(C(N)=O)nn4-c4ccc(F)cc4)CC5)c(Cl)cn3)CC2)cn1`, the “inhibition (INH)” value in series [1] is on record as 98%. Further, the IC50 was found to be 7.6 nM in series [2] and 9 nM with PBMC. The half-life in series [3] (liver microsomes) was determined as 0.1 h. Moreover, the T1/2 was 5 h in series [4] and more than 4 h in series [5].
For the compound `CCOC(=O)Cn1cc(CN2CCN(c3cc(C(=O)Nc4ccc5c(c4)-c4c(c(C(N)=O)nn4-c4cccc(F)c4)CC5)c(Cl)cn3)CC2)cn1`, the “inhibition (INH)” value in series [1] came to 78%. The IC50 in series [2] is 5 nM; in the series with PBMC, 9 nM. This compound also gave a half-life in series [3] (liver microsomes) of 0.05 h. Further, the T1/2 is 5 h in series [4] and more than 4 h in series [5].
On to `CSCCNC(=O)Cn1cc(CN2CCN(c3cc(C(=O)Nc4ccc5c(c4)-c4c(c(C(N)=O)nn4-c4ccc(F)cc4)CC5)c(Cl)cn3)CC2)cn1`, for which the “inhibition (INH)” value in series [1] came out at 98%. The IC50 in series [2] was 2.5 nM; in the series with PBMC it was 10 nM. In addition, the half-life in series [3] (liver microsomes) was found to be 0.05 h. Besides, the T1/2 in series [4] and in series [5] was 4 h each time.
Consider `CN(C)C(=O)Cn1cc(CN2CCN(c3cc(C(=O)Nc4ccc5c(c4)-c4c(c(C(N)=O)nn4-c4ccc(F)cc4)CC5)c(Cl)cn3)CC2)cn1`, for which the “inhibition (INH)” value in series [1] is on record as 50%. Also, the IC50 in series [2] turned out to be 2.3 nM; in the series with PBMC, 13 nM. This compound also returned a half-life in series [3] (liver microsomes) of 0.133 h. In addition, the T1/2 was 5 h in series [4] and less than 4 h in series [5].
Regarding `COCCCn1cc(CN2CCN(c3cc(C(=O)Nc4ccc5c(c4)-c4c(c(C(N)=O)nn4-c4ccc(F)cc4)CC5)c(Cl)cn3)CC2)cn1`, the “inhibition (INH)” value in series [1] is 76%. Also, the IC50 in series [2] was determined as 2.8 nM; in the series with PBMC it was 16 nM. For the same compound, in series [3] (liver microsomes), the half-life was 0.05 h. Moreover, the T1/2 in series [4] is 4 h; in series [5] it was more than 4 h.
As to `CCOC(=O)Cn1cc(CN2CCN(c3cc(C(=O)Nc4ccc5c(c4)-c4c(c(C(N)=O)nn4-c4ccc(F)cc4)CC5)c(Cl)cn3)CC2)cn1`, the “inhibition (INH)” value in series [1] is recorded as 95%. For the same compound, the IC50 in series [2] was found to be 1 nM; in the series on PBMC it was 6 nM. This compound yielded a half-life in series [3] (liver microsomes) of 0.05 h. Also, the values for the T1/2 in series [4] and in series [5] were 5 h and more than 4 h, respectively.
